SENP8 block-1: SENP8 protease inhibitors, primary screen, biochemical, luminescence; Sentrin-specific protease 8 (Homo sapiens), Q96LD8; purified SENP8, Z-RLRGG-aminoluciferin cleavage; inhibition, % at 10 µM; 330,000 tested, 1.2% active; in the data active = inhibition above about 50%
Apaf1 inhib: inhibitors of human Apaf-1 apoptosome, primary screen, biochemical, DEVD-Rh110 fluorescence, uHTS; Apoptotic protease-activating factor 1 (Homo sapiens), O14727; reconstituted apoptosome caspase-3 activity; inhibition, % at 20 µM; 330,000 tested, 0.71% active; active = inhibition of at least 40% at 20 µM;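 also: plate controls were DMSO wells for no effect and DEVD-CHO caspase inhibitor wells for full effect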
Target sequence (O14727 whole entry, looked up): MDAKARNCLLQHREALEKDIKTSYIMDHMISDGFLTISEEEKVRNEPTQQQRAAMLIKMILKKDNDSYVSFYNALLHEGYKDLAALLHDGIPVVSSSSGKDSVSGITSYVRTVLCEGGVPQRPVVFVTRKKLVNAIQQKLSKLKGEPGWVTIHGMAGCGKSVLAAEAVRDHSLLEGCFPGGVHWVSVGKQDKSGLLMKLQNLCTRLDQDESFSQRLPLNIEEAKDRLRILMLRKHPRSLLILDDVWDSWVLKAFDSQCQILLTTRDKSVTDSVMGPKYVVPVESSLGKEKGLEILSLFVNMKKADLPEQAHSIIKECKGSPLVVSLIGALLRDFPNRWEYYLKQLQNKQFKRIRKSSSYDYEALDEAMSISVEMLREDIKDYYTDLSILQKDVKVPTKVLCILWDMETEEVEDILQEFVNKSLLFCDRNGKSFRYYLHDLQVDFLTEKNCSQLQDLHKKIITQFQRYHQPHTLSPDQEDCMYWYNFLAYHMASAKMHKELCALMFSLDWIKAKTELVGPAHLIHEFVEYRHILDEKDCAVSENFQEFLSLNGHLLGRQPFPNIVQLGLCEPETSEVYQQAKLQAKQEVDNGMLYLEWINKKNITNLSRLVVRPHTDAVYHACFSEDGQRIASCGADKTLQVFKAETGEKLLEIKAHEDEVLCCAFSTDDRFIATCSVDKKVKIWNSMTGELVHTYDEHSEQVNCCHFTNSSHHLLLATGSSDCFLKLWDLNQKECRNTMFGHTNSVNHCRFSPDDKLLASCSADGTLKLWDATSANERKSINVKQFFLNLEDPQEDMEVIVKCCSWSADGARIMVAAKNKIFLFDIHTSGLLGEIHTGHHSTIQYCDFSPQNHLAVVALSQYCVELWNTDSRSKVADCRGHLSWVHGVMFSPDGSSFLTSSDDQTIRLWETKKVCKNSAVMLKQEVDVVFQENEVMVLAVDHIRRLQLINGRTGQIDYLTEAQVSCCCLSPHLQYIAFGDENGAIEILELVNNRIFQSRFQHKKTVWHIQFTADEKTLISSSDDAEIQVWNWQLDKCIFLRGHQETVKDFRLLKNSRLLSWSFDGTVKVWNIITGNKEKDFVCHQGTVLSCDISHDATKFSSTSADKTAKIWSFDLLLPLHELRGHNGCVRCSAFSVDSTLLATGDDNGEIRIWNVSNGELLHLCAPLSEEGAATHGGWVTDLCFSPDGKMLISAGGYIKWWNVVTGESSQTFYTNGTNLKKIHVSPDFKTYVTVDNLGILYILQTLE
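System: Apoptosome proteins | Medium: Hepes pH 7.5 with detergent and BSA | Also added: Cytochrome c trigger plus (Z-DEVD)2-Rh110 caspase-3 substrate | Incubation: 30 min compound preincubation, 50 min activation, room temperature | Detection: Rhodamine 110 fluorescence at Ex 480/Em 540 nm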
SENP8 block-2: human SENP8 protease inhibitors, primary screen, biochemical, fluorescence, Nedd8 protein substrate, uHTS; Sentrin-specific protease 8 (Homo sapiens), Q96LD8; 360,000 tested, 0.64% active; recombinant SENP8; inhibition, % at 20 µM; in the data active = inhibition mostly above about 40%, no sharp cut-off; inactive = mostly below about 27%
SENP6 inh: SENP6 protease inhibitors, primary screen, biochemical, luminescence, uHTS; Sentrin-specific protease 6 (Homo sapiens), Q9GZR1; Recombinant SENP6 catalytic domain, aminoluciferin luminescence; inhibition, % at 10 µM; 330,000 tested, 1.8% active; AID 2599, 2010;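 active = inhibition above about 50% at the single tested dose, limit read from the data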;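 also: plate controls were DMSO wells with enzyme for no effect and DMSO wells lacking enzyme for full effect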
SENP7 inh: SENP7 protease inhibitors, primary screen, biochemical, luminescence, uHTS | recombinant SENP7, Z-RLRGG-aminoluciferin luminescence, 40 min | 330,000 tested, 1.5% active | inhibition, % at 5 µM;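 active = inhibition above about 50% at the single test dose, limit read from the data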;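 also: plate controls were DMSO with enzyme for no effect and no enzyme buffer wells for full effect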
UBC13 inh: UBC13 polyubiquitin chain formation inhibitors, primary screen, biochemical, TR-FRET, uHTS; Ubiquitin-conjugating enzyme E2 N (Homo sapiens), P61088; inhibition, % at 20 µM; 330,000 tested, 0.47% active; AID 485273, 2010; in the data active = inhibition above about 45%, passing the limit was not always enough
Casp3 counter: CASP3 inhibitor validation, counterassay for project on UBE2N polyubiquitination blockers, biochemical, one dose. shares compounds with UBC13 inh. Recombinant caspase-3, Caspase-Glo 3/7 luminescence, 60 min. inhibition, % at 20 µM. 1,400 tested, 4% active;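 active = mean inhibition across replicates above about 26%, limit read from the data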;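 also: plate controls were DMSO with caspase-3 for no effect and DMSO wells lacking enzyme for full effect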
UBC13 confirm: UBC13 polyubiquitination inhibitors, single-point retest, confirmation, biochemical, TR-FRET, single concentration | shares compounds with UBC13 inh | inhibition, % at 10 µM | 1,400 tested, 68% active | AID 488859, 2010; in the data active = inhibition above about 45%
The depositor's hits bear a star; i = inactive; · = not tested or not shown. The list is not random: actives were taken first. Their share in the collection is about 3%.

SMILES | SENP8 block-1 | Apaf1 inhib | SENP8 block-2 | SENP6 inh | SENP7 inh | UBC13 inh | Casp3 counter | UBC13 confirm
CC(C)(C)c1cc(NCCCn2ccnc2)n2ncc(-c3ccc(Cl)cc3)c2n1 | -10 | 39 | -308 | -40 | -17 | 52* | 0 | 77*
CC1=NN(c2ccccc2)C(=O)C1CCC#N (centres undefined) | · | · | 11 | · | · | · | · | ·
O=C(NNc1cccc(Cl)n1)Nc1ccc(Cl)cc1 | -6 | 16 | -2 | 11 | -10 | -13 | · | ·
CCCNC(=O)C1(C)CCCN(Cc2ccc(-c3ccccn3)cc2)C1 (centres undefined) | · | · | 4 | · | · | · | · | ·
COc1ccc2cc(-c3ccon3)ccc2c1 | -4 | 3 | -76 | 13 | 8 | 3 | · | ·
O=C(CSc1nc(-c2ccccc2)ns1)N1CCOCC1 | -5 | 0 | 10 | -20 | -1 | -1 | · | ·
COc1ccccc1/C=N/Nc1nncc2ccccc12 | 20 | 6 | 1 | 43 | 37 | -6 | · | ·
COc1ccc2c(c1)NC(=O)CC(c1ccccc1)=N2 | -16 | 6 | 9 | -15 | -11 | -14 | · | ·
O=C(c1cc(-c2ccccc2)on1)N1CCCC1 | 1 | -26 | 26 | 17 | 46 | -6 | · | ·
CN(C)CCCNC(=O)C(=O)NCC1OCCN1S(=O)(=O)c1cccs1 (centres undefined) | -1 | 64* | 3 | 13 | -16 | 46* | 4 | 33
CC1CCN(CCCNC(=O)c2ccc3c(=O)n(Cc4ccc(Cl)cc4)c(=S)[nH]c3c2)CC1 | 0 | 17 | 30 | 4 | -3 | 53* | 2 | 73*
Cn1c(NCc2ccc(Cl)cc2)nc2ccccc21 | 8 | 2 | 9 | 35 | 29 | 4 | · | ·
C=CCn1c(=O)c(C(=O)Nc2ccc(C)cn2)c(O)c2ccccc21 | 3 | -1 | -113 | -29 | -3 | 55* | 3 | 30
Cc1cccc(C(=O)Nc2ccc(C(=O)N/N=C/c3ccc4c(c3)OCO4)cc2)c1 | 2 | -5 | -281 | -3 | -1 | 0 | · | ·
O=C(Nc1cccc([N+](=O)[O-])c1)c1ccccc1 | -8 | -22 | 14 | 14 | 9 | 24 | · | ·
O=C1/C(=C/c2cccc([N+](=O)[O-])c2)CSc2ccc(Cl)cc21 | -1 | -15 | 3 | -7 | 9 | 49* | 1 | 83*
C=CCn1c(/N=C/c2ccc(OC)cc2)nc2ccccc21 | -4 | 2 | 24 | 34 | -6 | 8 | · | ·
O=C(NCc1ccccc1)C(c1cc2ccccc2o1)n1c(=O)c(-c2ccco2)nc2ccccc21 (centres undefined) | · | · | -411 | · | · | · | · | ·
COc1cccc(Nc2ccccc2C(=O)O)c1 | 5 | 14 | 13 | -5 | -14 | -10 | · | ·
COc1cccc(NC(=O)c2cnc(NS(=O)(=O)c3ccccc3)nc2)c1 | · | · | 5 | · | · | · | · | ·
CN(C)CCCN(C(=O)c1ccc2c(c1)CCCC2)c1nc2ccc(Cl)cc2s1 | -5 | 16 | 17 | -15 | 2 | 65* | 2 | 93*
Cc1ccc(C(=O)NNC(=O)c2nn(-c3ccc(F)cc3)ccc2=O)cc1 | 0 | -8 | 14 | 4 | 2 | 77* | -6 | 96*
NC(=S)Cc1nc2n(n1)Cc1ccccc1-2 | -4 | -2 | 3 | -9 | -5 | -15 | · | ·
O=C(/C=C/Nc1cccc(C(F)(F)F)c1)c1ccco1 | 5 | 1 | -364 | 26 | -7 | 2 | · | ·
Cc1cc(N2CCN(C)CC2)nc2ccc(NC(=S)N3CCN(c4cccc(Cl)c4)CC3)cc12 | -2 | 22 | -298 | 1 | -5 | 61* | 0 | 54*
SMILES | SENP8 block-1 | Apaf1 inhib | SENP8 block-2 | SENP6 inh | SENP7 inh | UBC13 inh | Casp3 counter | UBC13 confirm
COc1ccc(/C=N/NC(=O)CSCc2ccc([N+](=O)[O-])cc2)cc1OC | 5 | 6 | 20 | -7 | 1 | 79* | 1 | 71*
CN(C)/N=C/C=C1\CCC/C(=C/c2cccs2)C1=O | -6 | 2 | 8 | 2 | 6 | -34 | · | ·
CCc1ccc(Nc2n[n+](-c3ccccc3)c(-c3cc(OC)c(OC)cc3Br)s2)cc1 | -17 | 11 | 11 | -25 | 3 | 52* | -5 | 12
Cc1c(CCOC(=O)C23CC4(C)CC(C)(CC(C)(C4)C2)C3)sc[n+]1CC(=O)c1ccccc1 | -6 | 33 | 20 | 2 | 0 | 70* | -4 | 88*
COc1ccc(C(C)(C)C)cc1NC(=O)C1=CC=CN2CCS(=O)(=O)N=C12 | -4 | 5 | -15 | -15 | -11 | 50* | 2 | 9
Cn1nc(N)c2c(-c3ccccc3)c(C#N)c(N)nc21 | -6 | -5 | 32 | 2 | -6 | 59* | 1 | 59*
CCc1ccc(O)c(CNCCNCc2cc(CC)ccc2O)c1 | 3 | 30 | 25 | -10 | -14 | 64* | 1 | 32
Cc1ccc(C(C(=O)NCC2CCCO2)N(C(=O)c2snc(C(N)=O)c2N)c2ccccc2F)o1 (centres undefined) | 1 | 9 | -318 | -13 | 9 | 47* | 0 | 30
Cc1c(CCC(=O)NCCCCCC(=O)O)c(=O)oc2c(C)c3oc4c(c3cc12)CCCC4 | 6 | 14 | -269 | -7 | 12 | 7 | · | ·
CCOC(=O)N1CCN(C(=O)C(=O)Nc2sc3c(c2C(N)=O)CC(C)(C)OC3)CC1 | -4 | -5 | 8 | -1 | 3 | 63* | -2 | 90*
CCOC(=O)[C@]12CCC=C1N(Cc1ccco1)C(=O)[C@H](CC(=O)NCC1CCCCC1)C2 | · | · | 0 | · | · | · | · | ·
C#CCOCCOCCOCCNc1nc(N2CCN(C(=O)[C@H](CO)n3cc([C@@H](N)C(C)C)nn3)CC2)nc(N2CCN(C(=O)[C@H](CCC(=O)O)n3cc([C@@H](N)CCCCN)nn3)CC2)n1 | -13 | 12 | 2 | -28 | -8 | 45* | -1 | 47*
O=C1/C(=C\c2cccc([N+](=O)[O-])c2O)SC(=S)N1Cc1ccccc1 | · | · | 25 | · | · | · | · | ·

Screening results as filed in PubChem BioAssay.
